Most compounds without a hit are left out; they make up all but 12% or so of the library.
ROMK mod: modulators of human ROMK potassium channel; hit rate 2% among 130,000; P48048; AID 1918; B-score at 10 µM; Tet-inducible ROMK, thallium flux fluorescence; actives lie on both sides;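 active = signal ratio slope over the read window, or its plate-corrected B-score, at least 3 SD from the plate mean, either direction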;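 note: B-score of the F/F0 ratio slope over 7 to 12 s after thallium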
Diaphorase inh: diaphorase inhibition or chemical oxidation counter-screen; hit rate 0.69% among 190,000; AID 1217; diaphorase resazurin-to-resorufin fluorescence, NADH, 16 min; bacterial (C. kluyveri) enzyme, not human; inhibition, % at 20 µM;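 active = primary screen inhibition at 20 µM above a set limit, cut at about 50% in these data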
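System: Bacterial diaphorase enzyme (C. kluyveri) | Incubation: 16-min room-temperature incubation before reading | Benchmarks: No-NADH positive control and DMSO neutral control | Measured by: Resorufin fluorescence 544/590 nm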
WT yeast gro inh: growth inhibition of WT yeast, mitochondrial fusion screen | mitochondrial fusion phenotypic screen, WT strain | inhibition, % at 10 µM | hit rate 2.1% among 190,000 | AID 1362; in the data active = inhibition above about 58%; tested in S. cerevisiae
Lmaj promast: Leishmania major promastigote growth inhibition; Leishmania major promastigotes, resazurin fluorescence viability; inhibition, % at 10 µM; hit rate 9% among 200,000; AID 1063; in the data active = inhibition above about 50%;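 note: promastigotes grown with compound for 44 hours at 28 °C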
Diaph act CS: activates diaphorase or chemically reduces, flagging diaphorase assay artifacts | hit rate 0.005% among 190,000 | Diaphorase/resazurin coupled assay, resorufin fluorescence, 16 min; active compounds read high; 1 = vehicle wells, 0 = NADH-free wells | activation factor at 20 µM;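 active = diaphorase activity raised at least twofold by the compound at 20 µM; inactive = activation factor below 2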
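Measured by – red resorufin fluorescence at 544/590 nm excitation/emission · Test system – Clostridium kluyveri diaphorase, purified enzyme · Incubation – reaction time 16 min, room temperature · Buffer or medium – 50 mM HEPES pH 7.4 with 4.542 mM MgCl2, 0.005% Tween 20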
KCC2 mod: modulators of human KCC2 chloride dependent transport; Q9H2X9; KCC2 cells, thallium flux FluoZin-2 fluorescence; B-score of Tl+ flux slope (higher = more flux/activation; lower = inhibition) at 10 µM; hit rate 2.2% among 190,000;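 active = thallium flux slope and its plate-corrected score both differing from the plate sample mean at a set confidence after two filtering rounds, in either direction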;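 note: slope of fluorescence scaled to starting intensity during 10 to 20 s after thallium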
Target sequence (Q9H2X9 whole entry, looked up): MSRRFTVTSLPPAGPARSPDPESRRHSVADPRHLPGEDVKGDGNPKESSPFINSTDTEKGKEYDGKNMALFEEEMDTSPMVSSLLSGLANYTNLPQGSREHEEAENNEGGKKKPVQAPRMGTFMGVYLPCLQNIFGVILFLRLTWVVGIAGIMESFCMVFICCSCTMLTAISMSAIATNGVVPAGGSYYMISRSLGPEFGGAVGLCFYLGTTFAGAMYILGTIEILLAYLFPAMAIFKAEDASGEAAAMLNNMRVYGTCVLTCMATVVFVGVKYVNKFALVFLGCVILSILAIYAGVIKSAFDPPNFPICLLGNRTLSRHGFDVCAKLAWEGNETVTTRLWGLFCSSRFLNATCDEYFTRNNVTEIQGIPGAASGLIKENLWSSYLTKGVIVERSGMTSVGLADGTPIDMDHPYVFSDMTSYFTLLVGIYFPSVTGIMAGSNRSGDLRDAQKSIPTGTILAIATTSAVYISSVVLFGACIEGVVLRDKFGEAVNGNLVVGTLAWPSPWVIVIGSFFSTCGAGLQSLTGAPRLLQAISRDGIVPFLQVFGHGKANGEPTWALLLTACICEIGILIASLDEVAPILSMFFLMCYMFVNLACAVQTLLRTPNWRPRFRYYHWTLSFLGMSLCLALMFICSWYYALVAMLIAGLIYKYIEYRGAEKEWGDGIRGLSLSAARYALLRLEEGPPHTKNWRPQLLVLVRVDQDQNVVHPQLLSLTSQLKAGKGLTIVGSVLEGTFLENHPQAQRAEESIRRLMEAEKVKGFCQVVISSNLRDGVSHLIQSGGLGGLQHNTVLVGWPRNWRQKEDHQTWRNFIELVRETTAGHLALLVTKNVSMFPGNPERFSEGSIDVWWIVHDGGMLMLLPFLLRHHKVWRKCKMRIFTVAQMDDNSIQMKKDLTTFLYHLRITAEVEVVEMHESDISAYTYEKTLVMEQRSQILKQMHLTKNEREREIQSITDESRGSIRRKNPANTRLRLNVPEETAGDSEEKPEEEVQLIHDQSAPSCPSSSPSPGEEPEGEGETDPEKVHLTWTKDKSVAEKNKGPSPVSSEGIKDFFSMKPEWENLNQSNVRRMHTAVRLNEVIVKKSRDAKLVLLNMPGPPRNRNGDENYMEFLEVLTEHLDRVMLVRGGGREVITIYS
A number is an active result.

For Cc1ccc(O)c(C(=O)/C=C/c2ccc3c(c2)OCCO3)c1 the results were ROMK mod inactive, Diaphorase inh inactive, WT yeast gro inh 60, Lmaj promast inactive, Diaph act CS inactive and KCC2 mod inactive.
C=CCc1ccccc1OCC(O)CN1CCN(c2ccc(OC)cc2)CC1 (stereo not given) was read as Diaphorase inh inactive, WT yeast gro inh inactive, Lmaj promast 70 and Diaph act CS inactive.
Screening CCCc1cc(NC(=O)CCl)n(-c2ccccc2)n1 returned ROMK mod inactive, Diaphorase inh inactive, WT yeast gro inh inactive, Lmaj promast 51, Diaph act CS inactive and KCC2 mod inactive.
For CCOC(=O)c1c(NC(=O)c2ccc(C)cc2)sc2c1CC(C)(C)OC2 the results were ROMK mod inactive, Diaphorase inh inactive, WT yeast gro inh inactive, Lmaj promast 61, Diaph act CS inactive and KCC2 mod inactive.
O=C(Nc1nnc(SCc2cccc3ccccc23)s1)C1COc2ccccc2O1 (stereo not given) was read as Diaphorase inh inactive, WT yeast gro inh inactive, Lmaj promast inactive, Diaph act CS inactive and KCC2 mod inactive.
For O=C(CCNc1cccc(C(F)(F)F)c1)c1ccco1 the results were ROMK mod inactive, Diaphorase inh inactive, WT yeast gro inh inactive, Lmaj promast 85 and Diaph act CS inactive.
`COc1ccccc1NC(=O)CSc1nnc(COc2ccccc2OC)n1C` gave ROMK mod inactive, Diaphorase inh inactive, WT yeast gro inh inactive, Lmaj promast inactive and Diaph act CS inactive.
`COc1cc2c(cc1OC)C(COc1ccccc1OC)N(C(=O)C(C)C)CC2` (stereo not given) gave ROMK mod inactive, Diaphorase inh inactive, WT yeast gro inh inactive, Lmaj promast inactive, Diaph act CS inactive and KCC2 mod inactive.
CCN(C(=O)COC(=O)c1cccnc1Nc1cccc(C(F)(F)F)c1)C1CCS(=O)(=O)C1 (stereo not given) was read as Diaphorase inh inactive, WT yeast gro inh inactive, Lmaj promast 59, Diaph act CS inactive and KCC2 mod inactive.
O=C(COc1ccc2ccc(=O)oc2c1)N1CCN(c2ccccc2)CC1 was read as ROMK mod inactive, Diaphorase inh inactive, WT yeast gro inh inactive, Lmaj promast 69, Diaph act CS inactive and KCC2 mod inactive.
`CSc1nc(N2CCN(CCO)CC2)c2sc3nc(-c4ccco4)c4c(c3c2n1)CCC4` gave Diaphorase inh inactive, WT yeast gro inh 93 and Diaph act CS inactive.
`O=C(c1ccc(-c2nnc(Nc3ccccc3)c3ccccc23)cc1)N1C[C@H]2C[C@H](C1)c1cccc(=O)n1C2` gave Diaphorase inh inactive, WT yeast gro inh inactive, Lmaj promast inactive, Diaph act CS inactive and KCC2 mod inactive.
`COc1ccc(-c2ccc(CCC(=O)O)n2CC2CCCO2)cc1` (stereo not given) gave ROMK mod inactive, Diaphorase inh inactive, WT yeast gro inh inactive, Lmaj promast inactive, Diaph act CS inactive and KCC2 mod inactive.
For O=C(c1ccccc1)N(CCN1CCOCC1)C1(C(=O)Nc2ccccc2)CCCCC1 the results were Diaphorase inh inactive, WT yeast gro inh inactive, Lmaj promast inactive, Diaph act CS inactive and KCC2 mod inactive.
CC(C)OC(=O)c1ccc(N)cc1 was read as ROMK mod inactive, Diaphorase inh inactive, WT yeast gro inh inactive, Lmaj promast inactive, Diaph act CS inactive and KCC2 mod inactive.
Screening Cc1ccc(CC(=O)O/N=C(\N)c2cccc([N+](=O)[O-])c2)cc1 returned Diaphorase inh inactive, WT yeast gro inh inactive, Lmaj promast 80, Diaph act CS inactive and KCC2 mod inactive.
For CC(C)[C@H](NC(=O)c1ccccc1)C(=O)OCC(=O)NCc1ccc(F)cc1 the results were ROMK mod inactive, Diaphorase inh inactive, WT yeast gro inh inactive, Lmaj promast inactive, Diaph act CS inactive and KCC2 mod inactive.
`O=C(NCN1C(=O)C2C3C=CC(C3)C2C1=O)OC1CCCCC1` (stereo not given) gave Diaphorase inh inactive, WT yeast gro inh inactive, Lmaj promast inactive and Diaph act CS inactive.
Screening CC1CC(NC(=O)C2(C)CC2(Cl)Cl)CC(C)(C)C1 (stereo not given) returned ROMK mod inactive, Diaphorase inh inactive, WT yeast gro inh inactive, Lmaj promast 54.5, Diaph act CS inactive and KCC2 mod inactive.
Cc1ccc(-c2nnc(CSc3nnc4c5c(C)c(C)sc5nc(C(C)C)n34)o2)cc1 was read as Diaphorase inh inactive and Diaph act CS inactive.
For Cn1c(C(=O)N2CCN(c3nc4ccccc4s3)CC2)cc2sccc21 the results were Diaphorase inh inactive, WT yeast gro inh inactive, Lmaj promast inactive, Diaph act CS inactive and KCC2 mod inactive.
Screening COc1cc(O)sc1C=Nc1ccc(Cl)cc1Cl returned ROMK mod inactive, Diaphorase inh inactive, WT yeast gro inh inactive, Lmaj promast inactive, Diaph act CS inactive and KCC2 mod inactive.
`CC1=NC(=O)C(N=Nc2cccc3ccccc23)N1c1ccccc1` (stereo not given) gave ROMK mod inactive, Lmaj promast inactive and KCC2 mod inactive.
COc1cc(/C=N/NC(=O)c2ccncc2)ccc1OCc1cnc(Cl)s1 was read as ROMK mod inactive, Diaphorase inh inactive, WT yeast gro inh inactive, Lmaj promast inactive, Diaph act CS inactive and KCC2 mod inactive.
`COc1ccc(N2CCN(C(=O)c3ccccc3Br)CC2)c([N+](=O)[O-])c1` gave ROMK mod inactive, Diaphorase inh inactive, WT yeast gro inh inactive, Lmaj promast inactive, Diaph act CS inactive and KCC2 mod inactive.
For CCOC(=O)C1=C(c2ccccc2)Nc2ncnn2C1c1cc(OC)cc(OC)c1OC (stereo not given) the results were Diaphorase inh inactive, WT yeast gro inh inactive, Lmaj promast 92, Diaph act CS inactive and KCC2 mod inactive.
For CCC(C)n1c(=O)c(C(=O)Nc2ccccc2S(N)(=O)=O)c(O)c2ccccc21 (stereo not given) the results were Diaphorase inh inactive, WT yeast gro inh 65, Lmaj promast inactive, Diaph act CS inactive and KCC2 mod inactive.
Screening CC1CCCC(N2CCN(C(=O)c3cccc(F)c3)CC2)C1 (stereo not given) returned Diaphorase inh inactive, WT yeast gro inh inactive, Lmaj promast 81, Diaph act CS inactive and KCC2 mod inactive.
O=c1oc2cc(O)ccc2cc1-c1nc2c(s1)CCc1ccccc1-2 was read as Diaphorase inh inactive, WT yeast gro inh 98, Lmaj promast inactive, Diaph act CS inactive and KCC2 mod inactive.
`Clc1ccc(-n2nnnc2-c2cnc(-c3ccncc3)nc2-c2cccs2)cc1` gave Diaphorase inh inactive, WT yeast gro inh inactive, Lmaj promast inactive, Diaph act CS inactive and KCC2 mod inactive.
For O=c1c2ccccc2[nH]c(=S)n1Cc1cccnc1 the results were ROMK mod inactive, Diaphorase inh inactive, WT yeast gro inh inactive, Lmaj promast inactive, Diaph act CS inactive and KCC2 mod inactive.
For OC(COc1ccc(OCc2ccccc2)cc1)CN1CCOCC1 (stereo not given) the results were ROMK mod inactive, Diaphorase inh inactive, WT yeast gro inh inactive, Lmaj promast 97.4 and Diaph act CS inactive.
